Experimental data taken from ChEMBL document CHEMBL4364256, “Design, synthesis and biological evaluation of antimicrobial diarylimine and -amine compounds targeting the interaction between the bacterial NusB and NusE proteins” (Eur J Med Chem, 2019).
In brackets after ≈: the same amount, converted by molar mass.

Columns and labels:
Bacillus subtilis = test: Inhibition of N-terminal LgBiT-fused Bacillus subtilis NusB expressed in Escherichia coli BL21(DE3)pLysS interaction with C- terminal SmBiT-fused Bacillus subtilis NusE expressed in Escherichia coli BL21(DE3)pLysS at 100 uM preincubated for 10 mins followed by NusE addition and measured after 10 mins by nano-glo luciferase assay relative to control
Summary of the method: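 NusB and NusE were mixed 1:1 at 1 µM in PBS, with compound at 100 µM. The read-out was percent inhibition of the NusB-NusE interaction.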

Enterococcus faecium = test: Antimicrobial activity against Enterococcus faecium ATCC 19433 incubated for 20 hrs by microdilution method; assay type: functional; settings: ATCC 19433, 20 h
Summary of the method: (§1)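 Broth microdilution MIC testing done following CLSI guidelines.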

Streptococcus pneumoniae = test: Antimicrobial activity against Streptococcus pneumoniae ATCC 49619 incubated for 20 hrs by microdilution method; assay type: functional; settings: ATCC 49619, 20 h; summary of the method: as §1
Acinetobacter baumannii = test: Antimicrobial activity against Acinetobacter baumannii ATCC 19606 incubated for 20 hrs by microdilution method; assay type: functional; settings: ATCC 19606 = CIP 70.34 = JCM 6841, 20 h; summary of the method: as §1
Pseudomonas aeruginosa = test: Antimicrobial activity against Pseudomonas aeruginosa ATCC 27853 incubated for 20 hrs by microdilution method; assay type: functional; settings: ATCC 27853, 20 h; summary of the method: as §1
Staphylococcus aureus [1] = test: microbe, parasite or virus in culture; settings: ATCC 25923, 20 h
Staphylococcus aureus [2] = test: microbe, parasite or virus in culture; settings: ATCC 29213, 20 h
[3] = microbe, parasite or virus in culture; settings: Enterobacter cloacae, ATCC 13047, 20 h

| Structure (SMILES) | inhibition (Bacillus subtilis) [%] | MIC (Enterococcus faecium) [µg/mL] | MIC (Streptococcus pneumoniae) [µg/mL] | MIC (Acinetobacter baumannii) [µg/mL] | MIC (Pseudomonas aeruginosa) [µg/mL] | MIC (Staphylococcus aureus [1]) [µg/mL] | MIC (Staphylococcus aureus [2]) [µg/mL] | MIC [3] [µg/mL] |
| --- | --- | --- | --- | --- | --- | --- | --- | --- |
| CC(C)(C)c1cccc(/N=C/c2cc([N+](=O)[O-])ccc2O)c1 | 51.3 | > 256 | 256 (≈ 858 µM) | 128 (≈ 429 µM) | > 256 | 4 (≈ 13.4 µM) | 16 (≈ 53.6 µM) | > 256 |
| C#Cc1cccc(/N=C/c2ccc([N+](=O)[O-])cc2O)c1 | 46.7 | > 256 | 128 (≈ 481 µM) | > 256 | > 256 | 64 (≈ 240 µM) | 256 (≈ 961 µM) | > 256 |
| C#Cc1cccc(/N=C/c2cc(C(=O)OC)ccc2O)c1 | 41.4 | > 256 | 128 (≈ 458 µM) | 64 (≈ 229 µM) | 256 (≈ 917 µM) | 128 (≈ 458 µM) | > 256 | > 256 |
| O=[N+]([O-])c1ccc(O)c(/C=N/c2cccc(C(F)(F)F)c2)c1 | 56.2 | > 256 | 32 (≈ 103 µM) | 256 (≈ 825 µM) | > 256 | 16 (≈ 51.6 µM) | 64 (≈ 206 µM) | 256 (≈ 825 µM) |
| O=[N+]([O-])c1ccc(O)c(/C=N/C2CCCCC2)c1 | 68.3 | > 256 | 16 (≈ 64.4 µM) | 256 (≈ 1030 µM) | > 256 | 4 (≈ 16.1 µM) | 8 (≈ 32.2 µM) | > 256 |
| C#Cc1cccc(/N=C/c2cc(C#N)ccc2O)c1 | 61.3 | 256 (≈ 1040 µM) | 128 (≈ 520 µM) | > 256 | > 256 | 32 (≈ 130 µM) | 64 (≈ 260 µM) | > 256 |
| O=[N+]([O-])c1ccc(O)c(CNc2ccccc2O)c1 | 81.5 | 256 (≈ 984 µM) | 64 (≈ 246 µM) | 128 (≈ 492 µM) | 256 (≈ 984 µM) | 16 (≈ 61.5 µM) | 32 (≈ 123 µM) | 256 (≈ 984 µM) |
| C#Cc1ccccc1/N=C/c1cc([N+](=O)[O-])ccc1O | 71.4 | > 256 | 32 (≈ 120 µM) | > 256 | > 256 | 4 (≈ 15 µM) | 16 (≈ 60.1 µM) | > 256 |

Continued, values first:

| inhibition (Bacillus subtilis) [%] | MIC (Enterococcus faecium) [µg/mL] | MIC (Streptococcus pneumoniae) [µg/mL] | MIC (Acinetobacter baumannii) [µg/mL] | MIC (Pseudomonas aeruginosa) [µg/mL] | MIC (Staphylococcus aureus [1]) [µg/mL] | MIC (Staphylococcus aureus [2]) [µg/mL] | MIC [3] [µg/mL] | Structure (SMILES) |
| --- | --- | --- | --- | --- | --- | --- | --- | --- |
| 54.1 | 32 (≈ 102 µM) | 16 (≈ 51.2 µM) | 32 (≈ 102 µM) | > 256 | 8 (≈ 25.6 µM) | 8 (≈ 25.6 µM) | 256 (≈ 820 µM) | O=[N+]([O-])c1ccc(O)c(CNc2ccc(C(F)(F)F)cc2)c1 |
| 87.7 | 256 (≈ 961 µM) | 256 (≈ 961 µM) | > 256 | 256 (≈ 961 µM) | 256 (≈ 961 µM) | 256 (≈ 961 µM) | > 256 | C#Cc1cccc(/N=C/c2cccc([N+](=O)[O-])c2O)c1 |
| 61.7 | 16 (≈ 51.2 µM) | 16 (≈ 51.2 µM) | 64 (≈ 205 µM) | > 256 | 4 (≈ 12.8 µM) | 4 (≈ 12.8 µM) | 256 (≈ 820 µM) | O=[N+]([O-])c1ccc(O)c(CNc2cccc(C(F)(F)F)c2)c1 |
| 54.2 | 256 (≈ 882 µM) | 8 (≈ 27.6 µM) | 128 (≈ 441 µM) | > 256 | 32 (≈ 110 µM) | 64 (≈ 221 µM) | > 256 | C#Cc1cccc(/N=C/c2cc(Cl)cc(Cl)c2O)c1 |
| 76.3 | 128 (≈ 481 µM) | 64 (≈ 240 µM) | > 256 | > 256 | 4 (≈ 15 µM) | 16 (≈ 60.1 µM) | > 256 | C#Cc1ccc(/N=C/c2cc([N+](=O)[O-])ccc2O)cc1 |
| 47.7 | 16 (≈ 59.6 µM) | 8 (≈ 29.8 µM) | 128 (≈ 477 µM) | > 256 | 16 (≈ 59.6 µM) | 16 (≈ 59.6 µM) | > 256 | C#Cc1cccc(NCc2cc([N+](=O)[O-])ccc2O)c1 |
| 58.3 | 64 (≈ 253 µM) | 8 (≈ 31.6 µM) | > 256 | > 256 | 64 (≈ 253 µM) | 32 (≈ 126 µM) | > 256 | C#Cc1cccc(NCc2cc(OC)ccc2O)c1 |
| 61.8 | 32 (≈ 133 µM) | 16 (≈ 66.3 µM) | 128 (≈ 531 µM) | > 256 | 32 (≈ 133 µM) | 32 (≈ 133 µM) | > 256 | C#Cc1cccc(NCc2cc(F)ccc2O)c1 |
| 48.2 | 32 (≈ 119 µM) | 16 (≈ 59.6 µM) | 64 (≈ 239 µM) | > 256 | 8 (≈ 29.8 µM) | 8 (≈ 29.8 µM) | > 256 | C#Cc1cccc(NCc2ccc([N+](=O)[O-])cc2O)c1 |
